Assay results reported in ChEMBL document CHEMBL5512639, “Insights from structure-activity relationships and the binding mode of peptidic α-ketoamide inhibitors of the malaria drug target subtilisin-like SUB1” (Eur J Med Chem, 2024).
Calls of active or inactive are those of the source. The rule behind the calls is not given here. Numbered stars: 1 amine (or outer) side, 2 acyl side, 3 side chain; on linkers, the order of the positions; unused ones are H or OH. Square brackets hold non-standard residues; d marks the D form. Peptide text beside a SMILES is read from it. * marks the point of attachment. Ala(1H-tetrazol-5-yl) = N[C@@H](Cc1nnn[nH]1)C(=O)O; Asp(3,3-Me2) = CC(C)(C(=O)O)[C@H](N)C(=O)O; X3 = NC(=O)CC[C@H](N[*:1])C(=O)C(=O)[*:2]; Gly(cPent) = N[C@H](C(=O)O)C1CCCC1; X1 = C[C@H](N[*:1])C(=O)C(=O)[*:2]; Pentanoyl(4-Me) = CC(C)CCC(=O)*; Cha = N[C@@H](CC1CCCCC1)C(=O)O; Chg = N[C@H](C(=O)O)C1CCCCC1; OAll = C=CCO*

Columns and labels:
[1] = Inhibition of full length recombinant Plasmodium vivax SUB1 expressed in Drosophila S2 cells using Dabsyl-KLVGADDV-SLA-EDANS as substrate measured every 2 mins for 1 hr by FRET assay
[2] = target: T1, Subtilisin-like protease 1 (Plasmodium falciparum, UniProt O61142); test: Inhibition of full length recombinant Plasmodium falciparum SUB1 using Dabsyl-KLVSADNIDIS-EDANS as substrate measured every 2 mins for 1 hr by FRET assay
T1 sequence (O61142 whole entry): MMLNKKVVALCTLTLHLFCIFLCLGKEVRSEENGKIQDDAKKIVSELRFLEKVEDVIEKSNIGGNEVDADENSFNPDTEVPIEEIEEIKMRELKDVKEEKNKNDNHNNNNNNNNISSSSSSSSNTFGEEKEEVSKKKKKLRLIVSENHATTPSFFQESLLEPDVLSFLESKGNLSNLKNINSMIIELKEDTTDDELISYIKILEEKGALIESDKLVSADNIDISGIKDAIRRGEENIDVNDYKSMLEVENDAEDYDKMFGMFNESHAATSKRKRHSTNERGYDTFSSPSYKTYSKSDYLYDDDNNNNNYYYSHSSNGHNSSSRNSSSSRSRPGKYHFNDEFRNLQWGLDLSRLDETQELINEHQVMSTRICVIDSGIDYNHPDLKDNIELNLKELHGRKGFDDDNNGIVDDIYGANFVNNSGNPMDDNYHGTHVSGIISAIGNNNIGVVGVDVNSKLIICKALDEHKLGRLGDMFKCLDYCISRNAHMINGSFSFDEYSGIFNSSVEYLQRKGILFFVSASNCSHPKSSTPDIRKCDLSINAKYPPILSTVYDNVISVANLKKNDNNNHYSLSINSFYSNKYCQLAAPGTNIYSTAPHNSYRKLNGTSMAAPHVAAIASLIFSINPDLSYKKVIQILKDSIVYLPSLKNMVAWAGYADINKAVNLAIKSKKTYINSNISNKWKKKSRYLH

Plasmodium falciparum [3] = test: Antiparasitic activity against Plasmodium falciparum infected in human Erythrocyte assessed as inhibition of merozoite egress from human Erythrocyte at 100 uM measured for 8 hrs by flow cytometry analysis relative to control; format: functional
How it was run: (§1)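 P. falciparum cultured in human RBCs, RPMI 1640 with 25 mM HEPES, 2.5% Albumax II, 100 μM hypoxanthine, 37 °C, 5% O2/5% CO2. Sorbitol-synchronized, plasmion-enriched late schizonts at 2% hematocrit, 1% parasitemia exposed to compound for 8 h. Fixed in glutaraldehyde, permeabilized, RNase-treated, stained with YOYO-1. Ring parasitemia by flow cytometry (100,000 events) vs DMSO. Triplicate; IC50 from 16 concentrations, 180 to 0.8 μM.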

[4] = Selectivity ratio of IC50 for inhibition of full length recombinant Plasmodium vivax SUB1 expressed in Drosophila S2 cells using Dabsyl-KLVGADDV-SLA-EDANS as substrate to IC50 for inhibition of full length recombinant Plasmodium falciparum SUB1 using Dabsyl-KLVSADNIDIS-EDANS as substrate
Plasmodium falciparum [5] = test: Antiparasitic activity against Plasmodium falciparum infected in human Erythrocyte assessed as inhibition of merozoite egress from human Erythrocyte at 25 uM measured for 8 hrs by flow cytometry analysis relative to control; format: functional; how it was run: as §1
[6] = Metabolic stability in human serum measured after 24 hrs by LC-MS analysis; format: ADME, cell-free; details: read-out: Stability
How it was run: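 Pooled human serum prewarmed 20 min at 37 °C; peptide added to 0.6 mM final. Aliquots taken over 0-24 h and proteins precipitated with MeCN/H2O/formic acid. Supernatant lyophilized and analysed by LC-SWATH-MS. Intact peak area expressed as % of the 0 h value. Two independent experiments in duplicate, mean ± SEM.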

[7] = test system: Subtilisin-like protease 1 (Plasmodium vivax); test: Binding affinity to Plasmodium vivax SUB1 using Dabsyl-KLVGADDV-SLA-EDANS as substrate using catalytic domain assessed as bound half life by jump dilution assay
[8] = test system: Subtilisin-like protease 1 (Plasmodium vivax); test: Binding affinity to Plasmodium vivax SUB1 using Dabsyl-KLVGADDV-SLA-EDANS as substrate using catalytic domain assessed as dissociation constant (Koff) by jump dilution assay
[9] = test system: Subtilisin-like protease 1 (Plasmodium vivax); test: Binding affinity to Plasmodium vivax SUB1 catalytic domain assessed as thermal stabilization by measuring change in melting temperature by differential scanning fluorimetry
Sus scrofa [10] = species: Sus scrofa; test: Inhibition of porcine Pancreas trypsin using Nalpha-benzoyl-L-arginine-p-nitroanilide hydrochloride preincubated with compound for 15 mins followed by substrate addition and measured after 1 hr; details: time 75.0 min
How it was run: (§2)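 Enzyme in 100 mM Tris-HCl pH 8.0, 20 mM CaCl2: trypsin 5 μg/mL, chymotrypsin 0.5 μg/mL or elastase 5 μg/mL. Mixed with compound (2 μL of 10 mM stock into 98 μL) and preincubated 15 min. p-Nitroanilide substrate then added to 1 mM final. Absorbance at 405 nm followed for 1 h; DMSO and 2 mM PMSF as controls; triplicate.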

Bos taurus = species: Bos taurus; test: Inhibition of bovine Pancreas chymotrypsin using Nalpha-succinyl-Ala-Ala-Pro-phe-p-nitroanilide preincubated with compound for 15 mins followed by substrate addition and measured after 1 hr; details: time 75.0 min; how it was run: as §2
Sus scrofa [11] = species: Sus scrofa; test: Inhibition of porcine Pancreas elastase using Nalpha-succinyl-Ala-Ala-Ala-p-nitroanilide preincubated with compound for 15 mins followed by substrate addition and measured after 1 hr relative to control; details: time 75.0 min; how it was run: as §2
[12] = Inhibition of porcine Pancreas elastase using Nalpha-succinyl-Ala-Ala-Ala-p-nitroanilide preincubated with compound for 15 mins followed by substrate addition and measured after 1 hr; design: species or system Sus scrofa; how it was run: as §2
[13] = Selectivity ratio, ratio of IC50 for porcine Pancreas elastase to IC50 for Plasmodium vivax SUB1
[14] = Selectivity ratio, ratio of IC50 for porcine Pancreas elastase to IC50 for Plasmodium falciparum SUB1
[15] = Inhibition of elastase (unknown origin); design: species or system Homo sapiens
[16] = target: T1, Subtilisin-like protease 1; test: Inhibition of Plasmodium falciparum SUB1 assessed as inhibition constant
Plasmodium falciparum [17] = test: Antiparasitic activity against Plasmodium falciparum infected in human Erythrocyte assessed as inhibition of merozoite egress from human Erythrocyte measured for 8 hrs by flow cytometry analysis; format: functional, organism-based; how it was run: as §1

Compound | IC50 [1] [nM] | IC50 [2] [nM] | inhibition at 100 µM (Plasmodium falciparum [3]) [%] | Ratio IC50 [4] | other results
C=CCOC(=O)CC[C@H](NC(=O)[C@H](CC(=O)O)NC(=O)C(=O)[C@H](C)NC(=O)[C@H](C)NC(=O)[C@@H](NC(=O)[C@@H](NC(C)=O)C1CCCCC1)[C@@H](C)O)C(N)=O (Ac-[Chg]TA[X1]DE(OAll)-NH2) | 200 | 1950 | 13 | 9 | 
CC[C@H](C)[C@H](NC(=O)[C@H](CC(=O)O)NC(=O)C(=O)[C@H](C)NC(=O)[C@H](C)NC(=O)[C@@H](NC(=O)[C@@H](NC(C)=O)C1CCCC1)[C@@H](C)O)C(N)=O (Ac-[Gly(cPent)]TA[X1]DI-NH2) | 14 | 17 | 99.8 |  | inhibition at 25 µM (Plasmodium falciparum [5]): 25%
C=CCOC(=O)CC[C@H](NC(=O)[C@H](CC(=O)O)NC(=O)C(=O)[C@H](C)NC(=O)[C@H](C)NC(=O)[C@@H](NC(=O)[C@@H](NC(C)=O)[C@@H](C)CC)[C@@H](C)O)C(N)=O (Ac-ITA[X1]DE(OAll)-NH2) | 180 | 1950 | 13 | 9 | remaining at 24 h [6]: ~95%; T1/2 [7]: 10 min; K [8]: 0.074 min⁻¹
C=CCOC(=O)CC[C@H](NC(=O)[C@@H](NC(=O)C(=O)[C@H](C)NC(=O)[C@H](C)NC(=O)[C@@H](NC(=O)[C@@H](NC(C)=O)C1CCCC1)[C@@H](C)O)C(C)(C)C(=O)O)C(N)=O (Ac-[Gly(cPent)]TA[X1][Asp(3,3-Me2)]E(OAll)-NH2) | 180 | 1030 | 3 |  | 
C=CCOC(=O)CC[C@H](NC(=O)[C@H](CC(=O)O)NC(=O)C(=O)[C@H](C)NC(=O)[C@H](C)NC(=O)[C@@H](NC(=O)[C@H](CC1CCCCC1)NC(C)=O)[C@@H](C)O)C(N)=O (Ac-[Cha]TA[X1]DE(OAll)-NH2) | 4080 | 34900 |  | 9 | inhibition (Plasmodium falciparum [3]): inactive; ΔTm [9]: 6.8 °C
C=CCOC(=O)CC[C@H](NC(=O)[C@H](Cc1nnn[nH]1)NC(=O)C(=O)[C@H](C)NC(=O)[C@H](C)NC(=O)[C@@H](NC(=O)[C@@H](NC(C)=O)[C@@H](C)CC)[C@@H](C)O)C(N)=O (Ac-ITA[X1][Ala(1H-tetrazol-5-yl)]E(OAll)-NH2) | 1240 | 24400 | 2 |  | 
C=CCOC(=O)CC[C@H](NC(=O)[C@H](CC(=O)O)NC(=O)C(=O)[C@H](C)NC(=O)[C@H](C)NC(=O)[C@@H](NC(=O)[C@@H](NC(C)=O)C1CCCC1)C1CCCC1)C(N)=O (Ac-[Gly(cPent)][Gly(cPent)]A[X1]DE(OAll)-NH2) | 80 | 100 | 46 | 1.25 | inhibition at 25 µM (Plasmodium falciparum [5]): 6%
C=CCOC(=O)CC[C@H](NC(=O)[C@H](CC(=O)O)NC(=O)C(=O)[C@H](C)NC(=O)[C@H](C)NC(=O)[C@@H](NC(=O)[C@@H](NC(C)=O)C1CCCC1)[C@@H](C)O)C(N)=O | 50 | 570 | 37 | 9 | inhibition (Sus scrofa [10]): inactive; inhibition (Bos taurus): inactive; inhibition (Sus scrofa [11]): Active; IC50 [12]: 36000 nM; Ratio IC50 [13]: 720; Ratio IC50 [14]: 63; IC50 [15]: 820 nM; remaining at 24 h [6]: ~95%; T1/2 [7]: 30 min; ΔTm [9]: 14.3 °C; K [8]: 0.023 min⁻¹
CC(=O)N[C@H](C(=O)N[C@H](C(=O)N[C@@H](C)C(=O)N[C@@H](C)C(=O)C(=O)N[C@@H](CC(=O)O)C(=O)N[C@@H](CCC(=O)O)C(N)=O)[C@@H](C)O)C1CCCC1 (Ac-[Gly(cPent)]TA[X1]DE-NH2) | 30 | 88 |  |  | inhibition (Plasmodium falciparum [3]): inactive
CC[C@H](C)[C@H](NC(=O)[C@H](CCCCN)NC(=O)CCC(C)C)C(=O)N[C@H](C(=O)N[C@@H](C)C(=O)N[C@@H](CCC(N)=O)C(=O)C(=O)N[C@@H](CC(=O)O)C(=O)N[C@@H](CC(=O)O)C(=O)N[C@@H](CCC(N)=O)C(=O)N[C@@H](CCC(N)=O)C(N)=O)[C@@H](C)O ({Pentanoyl(4-Me)}-KITA[X3]DDQQ-NH2) |  |  |  |  | Ki [16]: 10000 nM
C=CCOC(=O)CC[C@H](NC(=O)[C@H](CO)NC(=O)C(=O)[C@H](C)NC(=O)[C@H](C)NC(=O)[C@@H](NC(=O)[C@@H](NC(C)=O)C1CCCC1)[C@@H](C)O)C(N)=O (Ac-[Gly(cPent)]TA[X1]SE(OAll)-NH2) | 10900 | 32200 | 11 |  | 
CC(=O)N[C@H](C(=O)N[C@H](C(=O)N[C@@H](C)C(=O)N[C@@H](C)C(=O)C(=O)N[C@@H](CC(=O)O)C(N)=O)[C@@H](C)O)C1CCCC1 (Ac-[Gly(cPent)]TA[X1]D-NH2) | 100 | 550 | 32 |  | T1/2 [7]: 20 min; K [8]: 0.034 min⁻¹
C[C@@H](NC[C@@H](O)[C@H](Cc1ccccc1)NC(=O)c1ccc(C(=O)N2CCN(C)CC2)cc1)c1ccccc1 |  |  |  |  | IC50 (Plasmodium falciparum [17]): 1.1 nM
